Assay results taken from article PMC5516890 (Bioconjugate chemistry, 2016).
Like-named read-outs stand apart in the source and are kept apart here.

Tests used:
PSMA [1] = biological target: T1, PSMA (Homo sapiens, UniProt Q04609); conditions: for comparison; cited from earlier work
PSMA [2] = biological target: T1, PSMA; test: PSMA inhibition assay; type: biochemical; conditions: LNCaP cell lysates, 4 μM NAAG
Outline: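 PSMA source: LNCaP cell lysate. Test compound (0.01 nM–100 μM) incubated with 4 μM NAAG, 37 °C, 2 h. Released glutamate detected with Amplex Red glutamic acid working solution, 37 °C, 60 min; fluorescence ex 490/em 642 nm. IC50 from semilog inhibition curves, then Ki by Cheng–Prusoff. Triplicates; whole inhibition study repeated at least once.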

kidneys = test: Radiation dosimetry; type: in vivo, NOD-SCID mice
[3] = Octanol-water partition coefficient; type: physicochemical; conditions: pH 7.4
[4] = tested on: PSMA^+ PC3 PIP and PSMA^− PC3 flu xenografts; test: Small animal PET imaging; type: in vivo, NOD-SCID mice
Outline: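 Male NOD-SCID mice given 1 × 106 PSMA+ PC3 PIP and PSMA− PC3 flu cells s.c. in opposite flanks, cells trypsinized at 80–90% confluence into HBSS. Imaged at 3–5 mm tumors after i.v. 0.36 mCi (13.3 MBq) radiotracer in 0.2 mL PBS under isoflurane/oxygen. PET/CT at 30, 60, 120 min; 10 min per bed, 20 min total; 250–700 keV; FORE/2D-OSEM, decay/dead-time/scatter corrected.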

T1 sequence (Q04609 whole entry): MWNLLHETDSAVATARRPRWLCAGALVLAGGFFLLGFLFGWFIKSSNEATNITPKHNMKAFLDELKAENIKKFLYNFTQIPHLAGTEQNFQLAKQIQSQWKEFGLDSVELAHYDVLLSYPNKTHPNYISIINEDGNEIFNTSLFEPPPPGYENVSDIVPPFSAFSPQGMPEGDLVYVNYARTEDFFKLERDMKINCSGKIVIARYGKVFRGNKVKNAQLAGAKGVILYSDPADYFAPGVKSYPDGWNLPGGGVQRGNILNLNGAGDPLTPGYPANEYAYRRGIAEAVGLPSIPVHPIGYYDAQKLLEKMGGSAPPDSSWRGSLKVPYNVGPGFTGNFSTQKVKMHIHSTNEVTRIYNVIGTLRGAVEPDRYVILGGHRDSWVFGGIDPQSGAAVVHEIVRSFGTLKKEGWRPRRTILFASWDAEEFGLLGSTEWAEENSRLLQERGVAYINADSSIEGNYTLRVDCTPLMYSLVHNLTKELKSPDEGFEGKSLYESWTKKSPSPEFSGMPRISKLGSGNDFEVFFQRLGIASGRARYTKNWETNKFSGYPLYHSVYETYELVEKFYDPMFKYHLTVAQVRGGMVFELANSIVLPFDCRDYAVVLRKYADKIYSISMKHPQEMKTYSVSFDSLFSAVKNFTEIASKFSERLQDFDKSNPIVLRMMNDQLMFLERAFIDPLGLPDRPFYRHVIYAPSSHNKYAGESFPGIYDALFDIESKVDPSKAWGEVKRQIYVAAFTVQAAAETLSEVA

**Q.** Which Ki (PSMA [1]) does the source give for O=C(O)CCC(NC(=O)NC(CCCCNC(=O)c1ccc(F)cc1)C(=O)O)C(=O)O (stereo not shown) [DCFBzL] here?
**A.** 0.19 nM

**Q.** For O=C(O)CCC(NC(=O)NC(CCCCNC(=O)CCc1cn(CCF)nn1)C(=O)O)C(=O)O (stereo not shown) [YC-88, 2-[3-(1-Carboxy-5-{3-[1-(2-fluoroethyl)-1 H-1,2,3-tria-zol-yl]propanamido}pentyl)ureido]pentanedioic Acid], which Ki (PSMA [2]; 37 °C, 2 h, Cheng–Prusoff conversion) is on record?
**A.** 12.9 nM

**Q.** What about the Ki (PSMA [2]; read-out: Ki 95% confidence intervals) of the same compound?
**A.** 8.7 to 19.1 nM

**Q.** With O=C(O)CCC(NC(=O)NC(CCCCNC(=O)c1ccc([18F])nc1)C(=O)O)C(=O)O (stereo not shown) [[^18F]DCFPyL, 2-(3-{1-carboxy-5-[(6-[^18F]fluoropyridine-3-carbonyl)-amino]-pentyl}-ureido)-pentanedioic acid, reference compound] as the compound, how does the AUC (kidneys; male, NOD-SCID, mouse, in vivo) read?
**A.** 340.74 % ID/g-h

**Q.** And the biological half-life (kidneys; male, NOD-SCID, mouse, in vivo)?
**A.** 1.20 h

**Q.** What about the logP [3] of the same compound?
**A.** -3.27

**Q.** Which results are given for O=C(O)CCC(NC(=O)NC(CCCCNC(=O)CCc1cn(CC[18F])nn1)C(=O)O)C(=O)O (stereo not shown) [[^18F]YC-88, 2-[3-(1-carboxy-5-{3-[1-(2-[^18F]fluoroethyl)-1H-1,2,3-triazol-yl]propanamido}pentyl)ureido]-pentanedioic acid]?
**A.** AUC (kidneys; kidneys): 70.7 % ID/g-h; AUC ratio (agent/YC-88) (kidneys; kidneys): 1; kidney absorbed dose, decrease compared to [^18F]DCFPyL (kidneys; kidneys): ~5 fold; biological half-life (kidneys; kidneys, single exponential fit of % ID/g data): 1.52 h; uptake in normal tissues on PET images ([4]; 30, 60, 120 min postinjection): extremely low uptake; PSMA^+ PC3 PIP tumor uptake on PET images ([4]; as early as 30 min postinjection, 0.36 mCi i.v.): Intense; logP ([3]; 1-octanol and PBS): −3.91
